# Data taken from ChEMBL document CHEMBL5331087, “Targeted AURKA degradation: Towards new therapeutic agents for neuroblastoma” (Eur J Med Chem, 2023).
# Active and inactive are the calls of the source. The calls are words filed in the database; no cut-off is given here.
# Legend:
# [1] = molecular target: T1, Protein cereblon/Aurora kinase A (Homo sapiens) (UniProt O14965+Q96SW2); experiment: PROTAC activity at AURKA/CRBN in human NGP cells assessed as AURKA degradation at 10 to 1000 nM measured for 24 hrs by Western blot analysis relative to control; assay type: cell-based; details: dose 10-1000 nM
# Summary of the method: (§1)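 NGP cells were seeded at about 2×10^6 per flask, adhered for 48 h, and were then treated for 24 h with DMSO matched. Lysis was in RIPA with protease/phosphatase inhibitors. AURKA was quantified by capillary Simple Western with peak areas normalised to vinculin. Fold change is relative to DMSO (mean ± SD, n = 3).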
# [2] = molecular target: T1, Protein cereblon/Aurora kinase A (Homo sapiens); experiment: PROTAC activity at AURKA/CRBN in human NGP cells assessed as AURKA degradation at 10 nM measured for 24 hrs by Western blot analysis relative to control; assay type: cell-based; summary of the method: as §1
# [3] = Antiproliferative activity against human NGP cells assessed as reduction in cell viability incubated for 48 hrs; assay type: functional, cell-based
# Summary of the method: (§2)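 Cells were grown in RPMI 1640 with 10% FCS and 2 mM L-glutamine. Seeding was 4500 cells/well for NGP, IMR-32 and N206, and 2100 cells/well for SK-N-AS, with adherence overnight. Compound was dispensed over a concentration range in triplicate. Confluence was imaged live for 48 h and normalised to the DMSO control. Absolute IC50 came from a four-parameter variable-slope fit (n = 4).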
# [4] = molecular target: T1, Protein cereblon/Aurora kinase A (Homo sapiens); experiment: PROTAC activity at AURKA/CRBN in human NGP cells assessed as AURKA degradation measured for 24 hrs by Western blot analysis; assay type: cell-based; details: dose 10-1000 nM
# [5] = molecular target: T1, Protein cereblon/Aurora kinase A (Homo sapiens); experiment: PROTAC activity at AURKA/CRBN in human NGP cells assessed as AURKA degradation at 0.1 to 1000 nM measured for 24 hrs by Western blot analysis relative to control; assay type: cell-based; details: dose 0.1-1000 nM; summary of the method: as §1
# [6] = Growth inhibition of patient derived NB059 Neuroblastoma organoid assessed as reduction in viability incubated for 48 hrs by CellTiter Glo 3D assay; assay type: functional, tissue-based, Homo sapiens; details: in the assay text read “120 hrs” for “48 hrs”
# Summary of the method: (§3)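 Patient-derived organoids were dissociated to single cells with Accutase and seeded in NB organoid medium at 5000 (000GKX), 20000 (NB059), 5000 (NB067) or 3000 (NB139) cells/well. Compound was added after 24 h over a concentration range in triplicate, with DMSO matched. Incubation was 120 h at 37 °C and 5% CO2. Viability was read by CellTiter-Glo 3D, and absolute IC50 derived (n = 1).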
# N206 = experiment: Antiproliferative activity against human N206 cells assessed as reduction in cell viability incubated for 48 hrs relative to control; assay type: functional
# Homo sapiens [7] = organism: Homo sapiens; experiment: Growth inhibition of patient derived NB067 Neuroblastoma organoid assessed as reduction in viability incubated for […] by CellTiter Glo 3D assay relative to control; assay type: functional
# [8] = molecular target: T1, Protein cereblon/Aurora kinase A (Homo sapiens); experiment: PROTAC activity at AURKA/CRBN in human NGP cells assessed as AURKA degradation at 10 to 1000 nM measured for 24 hrs by immunoblotting analysis; assay type: cell-based; details: dose 10-1000 nM; summary of the method: as §1
# [9] = molecular target: T2, N-myc proto-oncogene protein (Homo sapiens) (UniProt P04198); experiment: Induction of MYCN degradation in human NGP cells at 500 nM measured upto 72 hrs by Western blot analysis; assay type: cell-based
# T2 sequence (whole entry): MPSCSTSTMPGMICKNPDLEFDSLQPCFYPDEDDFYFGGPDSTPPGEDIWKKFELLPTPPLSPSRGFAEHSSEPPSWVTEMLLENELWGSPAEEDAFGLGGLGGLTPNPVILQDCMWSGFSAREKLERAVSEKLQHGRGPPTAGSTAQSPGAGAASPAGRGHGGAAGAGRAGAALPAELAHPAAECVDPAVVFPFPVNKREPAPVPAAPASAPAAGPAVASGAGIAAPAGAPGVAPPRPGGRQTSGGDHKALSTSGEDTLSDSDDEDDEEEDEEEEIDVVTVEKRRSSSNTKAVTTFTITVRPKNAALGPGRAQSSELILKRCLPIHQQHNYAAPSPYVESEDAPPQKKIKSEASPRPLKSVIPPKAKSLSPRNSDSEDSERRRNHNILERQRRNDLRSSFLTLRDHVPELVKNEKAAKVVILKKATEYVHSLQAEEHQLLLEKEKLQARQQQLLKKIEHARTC
# Summary of the method: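 NGP cells were treated with 500 nM compound and harvested at 0, 1, 3, 6, 24, 48 and 72 h. RIPA lysates (35 µg) were run on 10% SDS-PAGE and blotted to nitrocellulose. AURKA and MYCN were probed with vinculin as loading control and quantified by densitometry. Values are percent remaining relative to the DMSO control at each timepoint (n = 3).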
# [10] = Growth inhibition of patient derived 000GKX Neuroblastoma organoid assessed as reduction in viability […] by CellTiter Glo 3D assay; assay type: functional, tissue-based, Homo sapiens; details: Homo sapiens, Neuroblastoma organoid; read-out: IC50; summary of the method: as §3
# Homo sapiens [11] = organism: Homo sapiens; experiment: Growth inhibition of patient derived 000GKX Neuroblastoma organoid assessed as reduction in viability incubated for […] by CellTiter Glo 3D assay relative to control; assay type: functional
# [12] = Antiproliferative activity against human N206 cells assessed as reduction in cell viability incubated for 48 hrs; assay type: functional, cell-based; summary of the method: as §2
# SK-N-AS [13] = experiment: Antiproliferative activity against human SK-N-AS cells assessed as reduction in cell viability incubated for 48 hrs relative to control; assay type: functional
# Summary of the method: (§4)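 Cells grown in RPMI 1640 with 10% fetal calf serum, 2 mM L-glutamine and penicillin/streptomycin at 37 °C, 5% CO2. Seeded at 4500 (IMR-32) or 2100 (SK-N-AS) cells/well in 384-well plates and left to adhere overnight. Concentration range dispensed in triplicate. Confluence tracked by IncuCyte live-cell imaging, and 48h values normalized to DMSO. Absolute IC50 taken from a four-parameter variable-slope fit (n = 4).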
# Homo sapiens [14] = organism: Homo sapiens; experiment: Growth inhibition of patient derived NB139 Neuroblastoma organoid assessed as reduction in viability incubated for […] by CellTiter Glo 3D assay relative to control; assay type: functional
# SK-N-AS [15] = experiment: Antiproliferative activity against human SK-N-AS cells assessed as reduction in cell viability incubated for 48 hrs; assay type: functional, cell-based; details: sk-n-as; summary of the method: as §2
# IMR-32 [16] = experiment: Antiproliferative activity against human IMR-32 cells assessed as reduction in cell viability incubated for 48 hrs relative to control; assay type: functional; summary of the method: as §4
# [17] = Growth inhibition of patient derived NB139 Neuroblastoma organoid assessed as reduction in viability […] by CellTiter Glo 3D assay; assay type: functional, tissue-based; details: Homo sapiens; summary of the method: as §3
# IMR-32 [18] = experiment: Antiproliferative activity against human IMR-32 cells assessed as reduction in cell viability incubated for 48 hrs; assay type: functional, cell-based; details: IMR-32, 48 h; summary of the method: as §2
# [19] = Growth inhibition of patient derived NB067 Neuroblastoma organoid assessed as reduction in viability […] by CellTiter Glo 3D assay; assay type: functional, tissue-based; details: Homo sapiens; summary of the method: as §3
# Homo sapiens [20] = organism: Homo sapiens; experiment: Growth inhibition of patient derived NB059 Neuroblastoma organoid assessed as reduction in viability incubated for […] by CellTiter Glo 3D assay relative to control; assay type: functional
# NGP = experiment: Antiproliferative activity against human NGP cells assessed as reduction in cell viability incubated for 48 hrs relative to control; assay type: functional
# [21] = molecular target: T1, Protein cereblon/Aurora kinase A (Homo sapiens); experiment: PROTAC activity at AURKA/CRBN in human NGP cells assessed as downregulation of AURKA level at 10 to 1000 nM measured for 24 hrs by Western blot analysis; assay type: cell-based; details: dose 10-1000 nM; summary of the method: as §1
# [22] = molecular target: T3, Aurora kinase A (Homo sapiens) (UniProt O14965); experiment: Induction of AURKA degradation (unknown origin) measured for 6 hrs relative to control
# T3 sequence (whole entry): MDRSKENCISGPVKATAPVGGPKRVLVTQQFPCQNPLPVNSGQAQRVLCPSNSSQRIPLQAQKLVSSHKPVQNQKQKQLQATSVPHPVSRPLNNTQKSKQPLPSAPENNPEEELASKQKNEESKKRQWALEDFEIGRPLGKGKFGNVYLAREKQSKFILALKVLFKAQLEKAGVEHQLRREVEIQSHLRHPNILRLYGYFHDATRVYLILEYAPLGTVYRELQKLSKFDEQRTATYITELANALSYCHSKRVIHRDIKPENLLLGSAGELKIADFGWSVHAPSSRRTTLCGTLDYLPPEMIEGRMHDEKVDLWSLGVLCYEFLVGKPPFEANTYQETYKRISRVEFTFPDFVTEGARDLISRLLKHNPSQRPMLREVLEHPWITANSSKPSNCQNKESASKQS
# Aurora kinase A = molecular target: T4, Aurora kinase A (Homo sapiens, UniProt O14965); experiment: Induction of AURKA degradation (unknown origin) measured for 6 hrs
# T4 sequence (O14965 whole entry): T3 sequence (whole entry)
# [23] = molecular target: T1, Protein cereblon/Aurora kinase A (Homo sapiens); experiment: PROTAC activity at AURKA/CRBN in human NGP cells assessed as reduction in AURKA level at 100 nM measured for 24 hrs by Western blot analysis relative to control; assay type: cell-based; design: scale not given: the % may be the effect or the level left; summary of the method: as §1
# [24] = molecular target: T1, Protein cereblon/Aurora kinase A (Homo sapiens); experiment: PROTAC activity at AURKA/CRBN in human NGP cells assessed as reduction in AURKA level at 10 nM measured for 24 hrs by Western blot analysis relative to control; assay type: cell-based; design: scale not given: the % may be the effect or the level left; summary of the method: as §1
# [25] = molecular target: T1, Protein cereblon/Aurora kinase A (Homo sapiens); experiment: PROTAC activity at AURKA/CRBN in human NGP cells assessed as AURKA degradation at 1000 nM measured for 24 hrs by Western blot analysis relative to control; assay type: cell-based; summary of the method: as §1
# T1 sequence (Q96SW2 whole entry, looked up, one chain of several): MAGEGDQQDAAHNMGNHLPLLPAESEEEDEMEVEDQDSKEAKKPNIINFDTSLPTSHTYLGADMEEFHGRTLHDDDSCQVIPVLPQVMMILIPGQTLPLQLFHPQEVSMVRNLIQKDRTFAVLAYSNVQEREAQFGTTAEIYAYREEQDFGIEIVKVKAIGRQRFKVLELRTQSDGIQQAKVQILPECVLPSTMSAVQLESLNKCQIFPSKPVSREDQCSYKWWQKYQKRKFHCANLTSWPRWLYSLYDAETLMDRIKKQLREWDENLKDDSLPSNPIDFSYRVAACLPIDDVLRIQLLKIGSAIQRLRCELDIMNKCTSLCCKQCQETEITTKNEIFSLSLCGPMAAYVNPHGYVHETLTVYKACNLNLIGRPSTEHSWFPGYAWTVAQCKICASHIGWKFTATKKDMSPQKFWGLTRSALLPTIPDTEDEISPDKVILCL
compound,measurement,setting,value
O=C1CCC(N2C(=O)c3ccc(OCCOCCOCCOCCNC(=O)[C@]4(Cc5cccc(Nc6nccs6)n5)CC[C@@H](Oc5cccc(Cl)c5F)CC4)cc3C2=O)C(=O)N1 (stereo partly drawn),Emax,[1],85%
same,Emax,[2],85%
same,IC50,[3],40.1 nM
O=C1CCC(N2C(=O)c3cccc(OCCOCCOCCNC(=O)[C@]4(Cc5cccc(Nc6nccs6)n5)CC[C@@H](Oc5cccc(Cl)c5F)CC4)c3C2=O)C(=O)N1 (stereo partly drawn),Emax,[1],85%
same,Activity,[4],Active
same,IC50,[3],80.8 nM
COc1cc(Nc2ncc3c(n2)-c2ccc(Cl)cc2C(c2c(F)cccc2OC)=NC3)ccc1C(=O)NCCOCCOCCNC(=O)COc1cccc2c1C(=O)N(C1CCC(=O)NC1=O)C2=O (stereo not drawn),Emax,[5],73%
same,IC50,[3],877 nM
O=C(COc1cccc2c1C(=O)N(C1CCC(=O)NC1=O)C2=O)NCCOCCOCCNC(=O)[C@]1(Cc2cccc(Nc3nccs3)n2)CC[C@@H](Oc2cccc(Cl)c2F)CC1 (stereo partly drawn),Activity,[4],Active
same,IC50,[3],83.3 nM
O=C(O)[C@]1(Cc2cccc(Nc3nccs3)n2)CC[C@@H](Oc2cccc(Cl)c2F)CC1 [MK-5108],IC50,[6],Not Active
same,Emax,N206,53.2%
same,Emax,Homo sapiens [7],14.2%
same,Activity,[8],inactive
same,Activity,[9],Active
same,IC50,[10],483 nM
same,Emax,Homo sapiens [11],59.5%
same,IC50,[12],Not Active
same,Emax,SK-N-AS [13],58.5%
same,Emax,Homo sapiens [14],44.1%
same,IC50,SK-N-AS [15],Not Active
same,Emax,IMR-32 [16],20.4%
same,IC50,[17],900 nM
same,IC50,IMR-32 [18],199 nM
same,IC50,[19],75.3 nM
same,IC50,[3],362 nM
same,Emax,Homo sapiens [20],75.9%
same,Emax,NGP,32.9%
O=C1CCC(N2C(=O)c3ccc(OCCOCCOCCNC(=O)[C@]4(Cc5cccc(Nc6nccs6)n5)CC[C@@H](Oc5cccc(Cl)c5F)CC4)cc3C2=O)C(=O)N1 (stereo partly drawn),Emax,[1],85%
same,IC50,[3],69.9 nM
O=C1CCC(N2C(=O)c3cccc(OCCOCCOCCOCCOCCNC(=O)[C@]4(Cc5cccc(Nc6nccs6)n5)CC[C@@H](Oc5cccc(Cl)c5F)CC4)c3C2=O)C(=O)N1 (stereo partly drawn),Emax,[1],85%
same,Activity,[4],Active
same,IC50,[3],50.9 nM
O=C1CCC(N2C(=O)c3cccc(OCCOCCNC(=O)[C@]4(Cc5cccc(Nc6nccs6)n5)CC[C@@H](Oc5cccc(Cl)c5F)CC4)c3C2=O)C(=O)N1 (stereo partly drawn),Activity,[1],inactive
same,Activity,[4],inactive
same,IC50,[3],1310 nM
O=C1CCC(N2C(=O)c3ccc(OCCOCCOCCOCCOCCNC(=O)[C@]4(Cc5cccc(Nc6nccs6)n5)CC[C@@H](Oc5cccc(Cl)c5F)CC4)cc3C2=O)C(=O)N1 (stereo partly drawn),Emax,[1],85%
same,Emax,[2],85%
same,IC50,[3],34 nM
CN1C(=O)CCC(N2C(=O)c3cccc(OCCOCCOCCOCCNC(=O)[C@]4(Cc5cccc(Nc6nccs6)n5)CC[C@@H](Oc5cccc(Cl)c5F)CC4)c3C2=O)C1=O (stereo partly drawn),Activity,[21],inactive
same,IC50,[3],1100 nM
O=C(COc1cccc2c1C(=O)N(C1CCC(=O)NC1=O)C2=O)NCCOCCOCCOCCNC(=O)[C@]1(Cc2cccc(Nc3nccs3)n2)CC[C@@H](Oc2cccc(Cl)c2F)CC1 (stereo partly drawn),Emax,[22],82%
same,IC50,[3],102 nM
same,DC50,Aurora kinase A,3 nM
O=C1CCC(N2C(=O)c3ccc(OCCOCCNC(=O)[C@]4(Cc5cccc(Nc6nccs6)n5)CC[C@@H](Oc5cccc(Cl)c5F)CC4)cc3C2=O)C(=O)N1 (stereo partly drawn),Activity,[23],17%
same,Activity,[24],45%
same,Activity,[25],Active
same,IC50,[3],63.3 nM
